Measurements gathered from unrelated publications.
Each line is one published result; the experiments were not run side by side.
Sample: plasma

Structure (SMILES) | host | route | dose | setting | endpoint | value
CC(=Nc1ccc(N=Cc2cnccn2)cc1)N(C)C | male Sprague-Dawley rat | oral | 200 mg/kg |  | Tmax | 4.98 min
O=C(C=Cc1ccccc1)Nc1cc(-c2ccnc(N3CCC(O)CC3)c2)ccn1 | female Sprague-Dawley rat | intravenous | 5 mg/kg |  | Tmax | 4.98 min
N#C[C@@]12C[C@@H]1[C@@H](n1cnc3c(N[C@@H](C4CCC4)C4CC4)nc(I)nc31)[C@H](O)[C@@H]2O | male Wistar rat | oral | 10 mg/kg |  | Tmax | 120 min
CC1=NN(/C(=N/c2nnc(C)s2)Nc2ccc(C)c(C)c2)C(c2cc(F)c(F)c(F)c2)S1 (stereo not drawn) | male CD-1 mouse | intravenous | 1 mg/kg |  | clearance | 121 mL/min/kg
Cc1cc([C@@H](C)Nc2ccccc2C(=O)O)c2nc(N3CCC(F)(F)CC3)c(C#N)c(=O)n2c1 | male beagle dog | intravenous | 2 mg/kg |  | clearance | 64 mL/min/kg
N[C@@H](CC(=O)O)Cn1nnc(-c2ccc(Oc3ncc(Cl)cc3F)cc2)n1 | male beagle dog | oral | 0.5 mg/kg |  | Cmax | 5.7 ng/mL
O=C1CCC(N2Cc3cc(NC(=O)c4cccc(F)c4)ccc3C2=O)C(=O)N1 (stereo not drawn) | female CD-1 mouse | intravenous | 3 mg/kg |  | clearance | 24 mL/min/kg
CC(=O)CC(=O)C1CC(C)C(=O)C1=O (stereo not drawn) | male Sprague-Dawley rat | oral | 100 mg/kg |  | Tmax | 4.8 min
O=C1CC[C@H](N2Cc3cc(N4CCN(CC5CCN(c6ccc([C@@H]7c8ccc(O)cc8CC[C@@H]7c7ccccc7)cc6)CC5)CC4)ccc3C2=O)C(=O)N1 | female Sprague-Dawley rat | oral | 20 mg/kg | fed | Tmax | 320 min
COc1cc2c3c(n(CCCNCCO)c(=O)c2cc1OC)-c1nc2c(cc1C3=O)OCO2 | male CD-1 mouse | intravenous | 1 mg/kg |  | clearance | 107 mL/min/kg
Cc1c(C(=O)O)ccc2c3n(nc12)[C@@H]1[C@H](C3)N(CC2CC2)[C@@]2(C(=O)Nc3cc(Cl)ccc32)[C@H]1c1cccc(Cl)c1F | male dog | oral | 2 mg/kg |  | Cmax | 3.5 µM
CCN1CCN(Cc2ccc(NC(=O)c3ccc(C)c(NC(=O)c4cncc(-c5cccs5)c4)c3)cc2C(F)(F)F)CC1 | mouse | intraperitoneal | 20 mg/kg | single dose | CL/F | 151 mL/min/kg
O=C1CCC(N2Cc3cc(Nc4noc5cc(F)ccc45)ccc3C2=O)C(=O)N1 (stereo not drawn) | female CD-1 mouse | intravenous | 3 mg/kg |  | clearance | 55 mL/min/kg
CCNCCCn1c2c(c3cc(OC)c(OC)cc3c1=O)C(=O)c1cc3c(nc1-2)OCO3 | male CD-1 mouse | intravenous | 1 mg/kg |  | clearance | 107 mL/min/kg
Cc1cc2sc(N)nc2c2cccnc12 | female BALB/c mouse | intraperitoneal | 30 mg/kg | single dose | CL/F | 11 mL/min/kg
